Data set [1] in a line: Half life in NSG mouse at 20 mg/kg, ip administered as single dose by HPLC-MS/MS analysis. In kind it is ADME, organism-based. The following applies: in vivo. Put shortly: (§1)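 NSG mice given a single 20 mg/kg IP dose in Cremophor EL/EtOH (1:1, 4% final volume)/sterile saline. Tail-vein blood at 0.5, 1, 2, 4, 8 and 24 h, n = 2. Drug quantified in serum/plasma. Half-life and clearance calculated assuming 100% bioavailability.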

A further data set addresses Histone deacetylase 3 (Homo sapiens, UniProt O15379). Nature of the data set: Inhibition of recombinant human HDAC3 expressed in SF9 baculoviral system using FAM-labeled acetylated peptide as substrate by EMSA. Put shortly: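 Full-length recombinant human enzyme from an Sf9 baculovirus system, in 100 mM HEPES pH 7.5 with 25 mM KCl, 0.1% BSA, 0.01% Triton X-100 and 1% DMSO. Final enzyme was 0.5 nM for HDAC3, 60 nM for HDAC6 and 5.0 nM for HDAC8. FAM-acetylated peptide was 1 μM. The read-out was product/(substrate+product) by microfluidic mobility shift, with inhibition set against DMSO and no-enzyme controls (quadruplicate). Compounds were tested at 12 threefold-spaced concentrations, and IC50 came from a four-parameter sigmoid fit.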

Data set [2] is filed under the species Homo sapiens. Nature of the data set: Cytotoxicity against human D458 cells at 39 nM after 72 hrs by Presto Blue assay. The class given is functional, cell-based. Put shortly: (§2)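 D425 and D458 medulloblastoma cells in DMEM high glucose with 20% FBS, seeded at 1000 cells/well in medium with 1% FBS. Twofold dilutions from 20 μM down to 39 nM. Exposed 3 days at 37 °C. Presto Blue added about 4 h before fluorescence read (540–570 nm). IC50 from % viability versus log concentration.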

Data set [3] in a line: Intrinsic clearance in ICR/CD1 mouse hepatocytes assessed per million cells at 1 uM up to 120 mins by LC-MS/MS analysis. The class given is ADME, cell-based, Hepatocyte. Conditions: 2 h.
Another data set deals with Panc1005. Nature of the data set: Cytotoxicity against human Panc 10.05 cells assessed as reduction in tumor spheroid area after 72 hrs in presence of human CAF19 cells by Alamar Blue assay. The class given is functional, cell-based. Conditions: Panc1005, 72 h. Put shortly: (§3)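 3D spheroids of patient-derived PDAC cells (tomato red) alone or with CAF19 cells, plus CAF cultures. Imaging read-outs: area is the μ2 of objects above a tomato red intensity threshold; intensity is summed red or green pixel fluorescence after background removal. n = 3–5.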

Data set [4] concerns the target Signal transducer and activator of transcription 5B (Homo sapiens) (UniProt P51692). Nature of the data set: Inhibition of STAT5b phosphorylation at Y694 in human MV4-11 cells at 10 uM after 5 hrs by Western blot method. The class given is cell-based. Put shortly: (§4)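 Run on 4–15% SDS-PAGE and transferred to PVDF. Primary antibodies 1:1000 overnight at 4 °C, HRP or fluorescent secondary 1:5000, ECL detection, β-actin loading control.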
(In general: Immunoblotting shows a protein as a band on a membrane.)

Data set [5] concerns the target Signal transducer and activator of transcription 3 (Homo sapiens) (UniProt P40763). Put plainly: Inhibition of STAT3 phosphorylation at Y705 residue in human BTSC 147EF cells at 2 uM after 3 to 24 hrs by Western blot method. In kind it is cell-based. Put shortly: (§5)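 BTSCs dissociated to single cells and treated with drug or DMSO. Lysed in RIPA buffer with protease inhibitors. 20 μg lysate run on SDS-PAGE and transferred to nitrocellulose. Blocked in 5% milk, primary antibody overnight at 4 °C, then HRP secondary for 1 h.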

For data set [6] the target is unchanged. Nature of the data set: Inhibition of STAT3 phosphorylation at S727 residue in human BTSC 100EF cells at 1 to 10 uM after 24 hrs by Western blot method. In kind it is cell-based. Put shortly:
as §5

Data set [7] shares this target. Put plainly: Inhibition of STAT3 phosphorylation at Y705 residue in human BTSC 143EF cells at 1 to 10 uM after 24 hrs by Western blot method. In kind it is cell-based. Put shortly: as §5
A short description of data set [8]: Cytotoxicity against mouse KPC monolayer cells assessed as reduction in tumor spheroid intensity after 72 hrs by Alamar Blue assay. The class given is functional, cell-based. Put shortly: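 Monolayer proliferation of STR-authenticated, mycoplasma-checked patient-derived PDAC lines and mouse KPC cells. Plated at 2000 cells/well, treated 72 h, read by alamarBlue. At least triplicate, n = 3–5.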
(In general: Resazurin is reduced to fluorescent resorufin, in cell work by metabolically active cells.)

In data set [9] the test system is Pa03C. Put plainly: Cytotoxicity against human Pa03C cells assessed as reduction in tumor spheroid area after 72 hrs in presence of human CAF19 cells by Alamar Blue assay. The class given is functional, cell-based. Put shortly:
as §3

Data set [10] has as its target Histone deacetylase 11 (Homo sapiens) (UniProt Q96DB2). Put plainly: Inhibition of recombinant human HDAC11 expressed in SF9 baculoviral system at 10 uM using FAM-labeled acetylated peptide as substrate by EMSA relative to control. Put shortly: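 Full-length recombinant human HDACs from an Sf9 baculovirus system. Single-point screen at 10 μM by microfluidic mobility-shift assay with FAM-labeled acetylated peptide substrate. Buffer: 100 mM HEPES pH 7.5, 25 mM KCl, 0.1% BSA, 0.01% Triton X-100, 1% DMSO. % inhibition from product/(substrate + product) against no-inhibitor and no-enzyme controls.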
(In general: In EMSA bound probe runs differently from free probe, usually more slowly.)

The target of data set [11] is Signal transducer and activator of transcription 3 (Homo sapiens) (UniProt P40763). Put plainly: Inhibition of STAT3 phosphorylation at Y705 residue in human MDA-MB-231 cells up to 30 uM after 5 hrs by Western blot method. In kind it is cell-based. Put shortly: as §4
The subject of the next data set is PC-3. Nature of the data set: Cytotoxicity against human PC3 cells at 50 uM after 72 hrs by CellTiter-Blue assay. The class given is functional, cell-based.
The nature of data set [12]: Drug uptake in NSG mouse serum at 20 mg/kg, ip administered as single dose and measured at 4 hrs by HPLC-MS/MS analysis. The class given is ADME, organism-based. The following applies: read-out: Drug uptake. Put shortly:
as §1

A short description of data set [13]: Selectivity ratio of IC50 for human CAF19 cells to IC50 for human Pa03C cells.
The nature of data set [14]: Cytotoxicity against human […] cells assessed as reduction in tumor spheroid intensity after 72 hrs by Alamar Blue assay. In kind it is cell-based. Put shortly: as §3
Data set [15] is described as follows: Drug recovery in CD1 mouse plasma after 6 hrs by LC-ESI MS analysis. In kind it is ADME, cell-free. The following applies: read-out: Drug recovery.
A short description of data set [16]: Drug uptake in NSG mouse serum at 40 mg/kg, ip administered daily for 5 days by HPLC-MS/MS analysis. The class given is ADME, organism-based. Conditions: read-out: Drug uptake. Put shortly: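 NSG mice dosed IP once daily for 5 days at 10 or 40 mg/kg, n = 6. Blood collected 5 h after the final injection for serum drug concentration, reported ± SD.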
The species named for data set [17] is Homo sapiens. Nature of the data set: Cytotoxicity against human D425 cells at 39 nM after 72 hrs by Presto Blue assay. In kind it is functional, cell-based. Put shortly: as §2
For data set [18], the system named is Pa03C. Nature of the data set: Cytotoxicity against human Pa03C cells assessed as reduction in tumor spheroid intensity after 72 hrs in presence of human CAF19 cells by Alamar Blue assay. In kind it is functional, cell-based. Put shortly:
as §3

In the next data set the test system is Mus musculus. Put plainly: Antitumor activity against mouse KPC cells allografted in […] C57BI/6 mouse assessed as mean survival time at 50 mg/kg, ip administered daily for 5 days per week for 1 month starting on day 7 post implantation (reference value: 29.5 days). The class given is functional, organism-based.

SMILES strings stand for the structures. pIC50: −log10 of the molar value. Active and inactive are the calls of the source.

Sequence of Signal transducer and activator of transcription 3 (Homo sapiens) (P40763 whole entry): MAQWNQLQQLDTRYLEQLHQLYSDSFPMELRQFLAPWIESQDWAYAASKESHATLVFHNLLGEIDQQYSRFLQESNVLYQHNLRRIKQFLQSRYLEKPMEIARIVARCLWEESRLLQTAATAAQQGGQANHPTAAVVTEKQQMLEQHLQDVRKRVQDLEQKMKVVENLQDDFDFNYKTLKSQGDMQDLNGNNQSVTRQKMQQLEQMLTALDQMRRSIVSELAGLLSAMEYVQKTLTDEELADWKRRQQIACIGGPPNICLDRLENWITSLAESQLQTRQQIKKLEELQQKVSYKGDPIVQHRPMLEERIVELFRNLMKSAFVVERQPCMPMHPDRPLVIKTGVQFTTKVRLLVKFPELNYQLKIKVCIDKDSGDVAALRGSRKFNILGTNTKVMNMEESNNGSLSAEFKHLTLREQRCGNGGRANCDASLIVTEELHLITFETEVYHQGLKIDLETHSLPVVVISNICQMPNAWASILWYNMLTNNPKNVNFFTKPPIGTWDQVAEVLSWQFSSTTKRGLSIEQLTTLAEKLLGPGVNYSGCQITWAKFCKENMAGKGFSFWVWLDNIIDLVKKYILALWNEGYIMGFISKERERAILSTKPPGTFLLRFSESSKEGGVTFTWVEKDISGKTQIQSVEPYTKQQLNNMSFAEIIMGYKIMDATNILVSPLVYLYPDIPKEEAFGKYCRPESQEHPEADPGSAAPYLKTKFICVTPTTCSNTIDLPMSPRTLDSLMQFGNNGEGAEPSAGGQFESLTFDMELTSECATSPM
Sequence of Signal transducer and activator of transcription 5B (Homo sapiens) (P51692 whole entry): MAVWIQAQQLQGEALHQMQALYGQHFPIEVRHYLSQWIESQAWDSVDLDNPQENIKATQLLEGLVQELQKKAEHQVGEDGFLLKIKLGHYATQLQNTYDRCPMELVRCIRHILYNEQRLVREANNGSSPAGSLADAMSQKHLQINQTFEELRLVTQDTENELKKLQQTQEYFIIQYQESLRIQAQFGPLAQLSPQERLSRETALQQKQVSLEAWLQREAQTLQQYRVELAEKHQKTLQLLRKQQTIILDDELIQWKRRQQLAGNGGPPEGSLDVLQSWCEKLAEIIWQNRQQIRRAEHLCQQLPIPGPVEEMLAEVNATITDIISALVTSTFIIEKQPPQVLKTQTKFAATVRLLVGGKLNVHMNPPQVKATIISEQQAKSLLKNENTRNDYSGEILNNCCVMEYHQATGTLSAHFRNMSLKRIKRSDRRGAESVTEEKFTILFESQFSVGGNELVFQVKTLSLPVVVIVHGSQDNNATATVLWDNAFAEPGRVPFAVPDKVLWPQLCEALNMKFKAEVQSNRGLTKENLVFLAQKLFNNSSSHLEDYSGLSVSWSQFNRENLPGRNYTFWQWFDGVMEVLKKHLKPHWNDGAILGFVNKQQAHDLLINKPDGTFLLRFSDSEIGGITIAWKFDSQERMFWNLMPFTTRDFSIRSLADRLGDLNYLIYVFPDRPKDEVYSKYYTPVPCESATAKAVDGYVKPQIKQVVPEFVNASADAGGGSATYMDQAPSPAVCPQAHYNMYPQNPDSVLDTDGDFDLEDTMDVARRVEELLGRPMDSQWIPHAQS
Sequence of Histone deacetylase 11 (Homo sapiens) (Q96DB2 whole entry): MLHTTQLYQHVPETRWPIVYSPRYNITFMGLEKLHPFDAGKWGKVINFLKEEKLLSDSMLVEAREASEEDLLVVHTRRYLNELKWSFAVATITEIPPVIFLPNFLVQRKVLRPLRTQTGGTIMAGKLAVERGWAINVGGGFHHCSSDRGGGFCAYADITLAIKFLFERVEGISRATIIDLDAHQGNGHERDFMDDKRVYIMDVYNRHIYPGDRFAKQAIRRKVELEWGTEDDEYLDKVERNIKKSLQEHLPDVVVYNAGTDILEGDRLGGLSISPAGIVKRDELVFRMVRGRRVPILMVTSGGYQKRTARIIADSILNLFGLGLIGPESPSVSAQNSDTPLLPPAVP
Sequence of Histone deacetylase 3 (O15379 whole entry): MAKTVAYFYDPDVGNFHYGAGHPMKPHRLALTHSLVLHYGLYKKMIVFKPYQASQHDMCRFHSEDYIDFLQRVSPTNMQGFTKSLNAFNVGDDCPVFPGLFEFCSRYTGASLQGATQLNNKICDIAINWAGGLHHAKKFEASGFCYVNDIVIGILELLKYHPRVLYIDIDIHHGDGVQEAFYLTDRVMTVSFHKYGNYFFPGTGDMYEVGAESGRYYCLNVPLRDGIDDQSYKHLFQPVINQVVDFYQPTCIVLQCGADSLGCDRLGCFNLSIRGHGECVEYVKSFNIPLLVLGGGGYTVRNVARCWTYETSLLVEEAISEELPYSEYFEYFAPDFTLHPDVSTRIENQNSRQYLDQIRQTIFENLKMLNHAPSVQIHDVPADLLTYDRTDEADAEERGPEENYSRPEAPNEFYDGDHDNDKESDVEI

By half-life is commonly meant the time needed for the level to fall by half in the phase considered. A low value points to rapid decline. A word on the pIC50: it is −log10 of the IC50, conventionally taken in molar units. As usually defined, the inhibition is the relative decrease from the control value, in per cent. Regarding `CC(C)(C)c1ccc(CN(C(=O)CN(Cc2c(F)c(F)c(F)c(F)c2F)S(=O)(=O)c2ccc(F)cc2)c2ccc(C(=O)NO)cc2)cc1`, the half-life in [1] was 5 h. The pIC50 at Histone deacetylase 3 was 6.18; in the data set on Panc1005, 6.03; in data set [8], 5.89; in the data set with Pa03C [9] it was 5.85; in [14] it was 5.35 to 5.47; with Pa03C [18], 5.81. For the same compound, the result in the data set listed under Homo sapiens [2], in the data set with PC-3 and in the data set listed under Homo sapiens [17] was Active. In addition, in [3], the CLH was 36 µL/min. In addition, the inhibition result in [4], in [5], in [6], in data set [7] and in data set [11] was “inactive” throughout. For the same compound, the inhibition in data set [10] was determined as 97%. Also, the concentration at 4 h in [12] came to 3660 ng/mL. In addition, the “Ratio IC50” value in [13] is 5 - 6. Further, the remaining at 6 h in [15] was in the range of 16 to 20%. Besides, the concentration at 120 h in data set [16] was determined as 2640 nM. The result in the data set with Mus musculus was inactive.

These data come from ChEMBL document CHEMBL4400543, “Identification and Characterization of AES-135, a Hydroxamic Acid-Based HDAC Inhibitor That Prolongs Survival in an Orthotopic Mouse Model of Pancreatic Cancer” (J Med Chem, 2019).
